From ChEMBL document CHEMBL1158565, “Antagonism of 4-substituted 1,4-dihydropyridine-3,5-dicarboxylates toward voltage-dependent L-type Ca2+ channels Ca V 1.3 and Ca V 1.2” (Bioorg Med Chem, 2010)

What was measured:
[1] = biological target: Voltage-dependent L-type calcium channel subunit alpha-1C (Oryctolagus cuniculus, UniProt P15381); assay: Antagonist activity at rabbit Cav1.2 expressed in HEK293 cells assessed as inhibition of voltage pulse-induced calcium current by FLIPR calcium 4 assay; format: functional, cell-based
Voltage-dependent L-type calcium channel subunit alpha-1C, sequence (P15381 whole entry): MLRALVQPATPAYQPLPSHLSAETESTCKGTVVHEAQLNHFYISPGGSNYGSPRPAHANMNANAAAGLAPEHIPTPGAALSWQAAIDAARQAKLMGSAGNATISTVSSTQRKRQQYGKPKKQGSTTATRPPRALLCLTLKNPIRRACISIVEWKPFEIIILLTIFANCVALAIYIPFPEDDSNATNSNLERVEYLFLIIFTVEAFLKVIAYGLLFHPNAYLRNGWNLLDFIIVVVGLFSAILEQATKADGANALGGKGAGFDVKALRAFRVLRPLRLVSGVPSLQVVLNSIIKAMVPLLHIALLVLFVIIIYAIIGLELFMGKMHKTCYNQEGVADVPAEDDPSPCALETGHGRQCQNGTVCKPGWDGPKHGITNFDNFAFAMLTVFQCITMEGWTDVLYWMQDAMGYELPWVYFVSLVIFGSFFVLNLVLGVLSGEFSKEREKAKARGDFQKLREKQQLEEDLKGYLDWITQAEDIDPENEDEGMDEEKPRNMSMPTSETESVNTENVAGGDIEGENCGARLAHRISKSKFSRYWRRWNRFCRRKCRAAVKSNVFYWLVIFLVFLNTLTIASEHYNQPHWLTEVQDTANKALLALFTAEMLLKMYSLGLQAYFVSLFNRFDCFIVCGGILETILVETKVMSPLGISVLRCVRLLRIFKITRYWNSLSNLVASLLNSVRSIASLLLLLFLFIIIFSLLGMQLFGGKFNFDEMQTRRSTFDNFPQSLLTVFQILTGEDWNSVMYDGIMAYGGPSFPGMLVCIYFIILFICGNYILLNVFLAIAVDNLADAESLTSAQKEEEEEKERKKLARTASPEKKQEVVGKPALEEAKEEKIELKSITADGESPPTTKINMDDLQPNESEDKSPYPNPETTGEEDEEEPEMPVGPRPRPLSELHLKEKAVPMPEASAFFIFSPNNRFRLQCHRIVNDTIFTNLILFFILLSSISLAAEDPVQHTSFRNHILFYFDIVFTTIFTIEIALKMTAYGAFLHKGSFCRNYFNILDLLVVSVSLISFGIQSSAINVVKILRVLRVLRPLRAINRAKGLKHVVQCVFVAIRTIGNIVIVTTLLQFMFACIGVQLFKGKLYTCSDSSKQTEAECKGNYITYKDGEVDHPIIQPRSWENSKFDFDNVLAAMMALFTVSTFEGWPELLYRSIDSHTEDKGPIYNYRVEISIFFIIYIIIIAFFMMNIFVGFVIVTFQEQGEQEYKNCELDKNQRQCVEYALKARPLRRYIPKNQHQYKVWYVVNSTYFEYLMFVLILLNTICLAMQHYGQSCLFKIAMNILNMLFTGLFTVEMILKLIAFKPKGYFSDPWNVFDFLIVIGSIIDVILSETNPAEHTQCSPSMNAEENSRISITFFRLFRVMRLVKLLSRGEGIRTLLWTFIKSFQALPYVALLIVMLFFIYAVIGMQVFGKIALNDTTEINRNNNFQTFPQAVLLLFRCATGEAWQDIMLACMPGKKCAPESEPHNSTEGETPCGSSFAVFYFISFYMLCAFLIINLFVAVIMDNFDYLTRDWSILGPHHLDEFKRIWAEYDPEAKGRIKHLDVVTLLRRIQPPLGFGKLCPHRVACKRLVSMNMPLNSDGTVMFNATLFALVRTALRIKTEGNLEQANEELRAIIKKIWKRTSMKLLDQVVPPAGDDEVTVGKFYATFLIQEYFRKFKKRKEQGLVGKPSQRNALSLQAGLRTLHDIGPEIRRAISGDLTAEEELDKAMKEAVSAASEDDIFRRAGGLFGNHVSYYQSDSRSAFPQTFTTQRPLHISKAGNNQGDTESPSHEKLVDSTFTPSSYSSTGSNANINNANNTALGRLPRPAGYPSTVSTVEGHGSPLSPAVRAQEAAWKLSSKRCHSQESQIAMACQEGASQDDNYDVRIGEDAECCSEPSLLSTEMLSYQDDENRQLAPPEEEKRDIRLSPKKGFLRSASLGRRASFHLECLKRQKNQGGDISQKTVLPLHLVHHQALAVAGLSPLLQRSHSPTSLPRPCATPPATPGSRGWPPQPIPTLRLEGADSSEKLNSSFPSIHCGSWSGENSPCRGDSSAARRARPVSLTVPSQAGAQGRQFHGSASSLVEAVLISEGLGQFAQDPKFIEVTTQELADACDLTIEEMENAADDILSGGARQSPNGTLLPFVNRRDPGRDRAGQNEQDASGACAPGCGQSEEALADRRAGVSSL
Summary of the method: (§1)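 HEK293 lines stably expressing Cavβ3 and Cavα2δ-1 plus Cav1.2 α1C (rabbit) or Cav1.3 α1D (rat) were selected with zeocin/hygromycin. Calcium signals were read by FLIPR with Calcium 4 dye. IC50 came from 11-point dose-response curves. Signal percentage error (SD/mean) was 6.4% for Cav1.2 and 4.1% for Cav1.3 cells.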

[2] = biological target: Voltage-dependent L-type calcium channel subunit alpha-1D (Rattus norvegicus, UniProt P27732); assay: Antagonist activity at rat Cav1.3 expressed in HEK293 cells assessed as inhibition of voltage pulse-induced calcium current by FLIPR calcium 4 assay; format: functional, cell-based; summary of the method: as §1
Voltage-dependent L-type calcium channel subunit alpha-1D, sequence (P27732 whole entry): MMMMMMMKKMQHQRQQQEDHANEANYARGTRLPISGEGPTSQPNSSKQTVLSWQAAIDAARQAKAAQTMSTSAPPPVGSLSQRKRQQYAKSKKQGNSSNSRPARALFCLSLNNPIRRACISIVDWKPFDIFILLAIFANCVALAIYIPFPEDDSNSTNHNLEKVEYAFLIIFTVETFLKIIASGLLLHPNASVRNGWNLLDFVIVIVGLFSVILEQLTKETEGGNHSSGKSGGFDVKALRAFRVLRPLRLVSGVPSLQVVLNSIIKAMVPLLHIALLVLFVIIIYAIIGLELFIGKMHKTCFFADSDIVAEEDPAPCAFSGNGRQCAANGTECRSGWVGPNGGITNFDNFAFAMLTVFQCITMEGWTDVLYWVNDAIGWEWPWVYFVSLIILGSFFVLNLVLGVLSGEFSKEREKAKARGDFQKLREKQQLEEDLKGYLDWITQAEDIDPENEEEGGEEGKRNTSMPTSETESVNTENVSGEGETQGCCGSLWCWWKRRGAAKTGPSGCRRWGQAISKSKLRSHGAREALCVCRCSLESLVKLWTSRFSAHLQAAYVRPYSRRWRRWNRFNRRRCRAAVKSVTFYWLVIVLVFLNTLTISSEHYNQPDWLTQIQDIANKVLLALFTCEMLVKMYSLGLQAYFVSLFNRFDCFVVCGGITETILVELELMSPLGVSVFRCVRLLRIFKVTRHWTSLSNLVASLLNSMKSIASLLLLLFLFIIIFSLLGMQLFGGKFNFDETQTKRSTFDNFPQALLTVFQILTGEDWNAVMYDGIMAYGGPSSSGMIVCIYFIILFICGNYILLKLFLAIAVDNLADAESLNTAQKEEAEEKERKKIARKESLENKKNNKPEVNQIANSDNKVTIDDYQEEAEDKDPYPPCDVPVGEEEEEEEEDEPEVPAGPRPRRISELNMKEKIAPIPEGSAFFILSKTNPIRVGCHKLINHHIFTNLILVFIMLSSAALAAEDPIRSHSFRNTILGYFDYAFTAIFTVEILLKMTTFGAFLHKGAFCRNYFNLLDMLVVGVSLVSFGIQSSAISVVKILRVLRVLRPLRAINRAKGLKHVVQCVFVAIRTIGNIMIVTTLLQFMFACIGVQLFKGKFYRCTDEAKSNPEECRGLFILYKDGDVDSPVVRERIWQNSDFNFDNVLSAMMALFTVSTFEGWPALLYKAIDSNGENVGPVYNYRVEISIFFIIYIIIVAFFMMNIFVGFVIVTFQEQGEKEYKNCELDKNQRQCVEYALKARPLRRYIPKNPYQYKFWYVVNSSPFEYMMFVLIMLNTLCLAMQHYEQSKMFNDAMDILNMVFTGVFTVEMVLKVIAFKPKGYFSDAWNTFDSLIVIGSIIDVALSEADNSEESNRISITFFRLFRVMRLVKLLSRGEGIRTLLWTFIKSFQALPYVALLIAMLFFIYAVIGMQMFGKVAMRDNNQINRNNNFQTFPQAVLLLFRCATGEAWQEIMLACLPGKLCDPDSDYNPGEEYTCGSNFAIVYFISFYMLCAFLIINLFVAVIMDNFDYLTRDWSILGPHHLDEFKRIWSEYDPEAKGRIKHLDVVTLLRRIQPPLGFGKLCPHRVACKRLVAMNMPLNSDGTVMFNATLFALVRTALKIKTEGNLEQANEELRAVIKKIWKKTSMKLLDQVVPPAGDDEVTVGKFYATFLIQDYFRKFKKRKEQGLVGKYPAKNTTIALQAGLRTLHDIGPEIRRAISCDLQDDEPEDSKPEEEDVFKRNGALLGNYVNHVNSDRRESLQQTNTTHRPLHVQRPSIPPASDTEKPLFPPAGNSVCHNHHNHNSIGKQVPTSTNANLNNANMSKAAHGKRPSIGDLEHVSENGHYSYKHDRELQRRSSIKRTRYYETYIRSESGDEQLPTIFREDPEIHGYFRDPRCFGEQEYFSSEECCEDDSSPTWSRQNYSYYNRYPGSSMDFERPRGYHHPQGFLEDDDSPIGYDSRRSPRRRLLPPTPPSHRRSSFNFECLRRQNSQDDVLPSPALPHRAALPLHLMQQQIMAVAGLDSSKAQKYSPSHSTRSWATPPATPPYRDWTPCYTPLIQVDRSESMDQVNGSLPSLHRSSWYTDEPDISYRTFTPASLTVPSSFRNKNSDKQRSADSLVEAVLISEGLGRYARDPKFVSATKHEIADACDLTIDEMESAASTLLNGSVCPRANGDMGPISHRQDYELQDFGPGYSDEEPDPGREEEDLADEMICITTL

CC1=C(C#N)C(c2cccc(F)c2F)C(C#N)=C(C)N1
IC50 [1]: 1610 nM | IC50 [2]: 1150 nM

COC(=O)C1=C(C)NC(C)=C(C(=O)OC/C=C/c2ccccc2)C1c1cccc([N+](=O)[O-])c1 (centres undefined) [PRANIDIPINE]
IC50 [1]: 37 nM | IC50 [2]: 37 nM

COC(=O)C1=C(C)NC(C)=C(C(=O)OCc2ccccc2)C1c1cccc([N+](=O)[O-])c1 (centres undefined)
IC50 [1]: 25 nM | IC50 [2]: 15 nM

CCOC(=O)C1=C(C)NC(/C=C/c2ccc([N+](=O)[O-])cc2)=C(C(=O)OCC)C1c1cccc([N+](=O)[O-])c1 (centres undefined)
IC50 [1]: 1940 nM | IC50 [2]: 2060 nM

CCOC(=O)C1=C(C)NC(CO)=C(C(=O)OCC)C1c1cccc([N+](=O)[O-])c1 (centres undefined)
IC50 [1]: 49 nM | IC50 [2]: 45 nM

COC(=O)C1=C(C)NC(C)=C(C(=O)OCc2cccc(F)c2)C1c1cccc([N+](=O)[O-])c1 (centres undefined)
IC50 [1]: 22 nM | IC50 [2]: 28 nM

COC(=O)C1=C(C)NC(C)=C(C(=O)OCCCCc2ccc(OC)cc2)C1c1cccc([N+](=O)[O-])c1 (centres undefined)
IC50 [1]: 17 nM | IC50 [2]: 38 nM

CCOC(=O)C1=C(C)NC(C)=C(C(=O)OCCC#N)[C@H]1c1cccc([N+](=O)[O-])c1
IC50 [1]: 51 nM | IC50 [2]: 211 nM

COC(=O)C1=C(C)NC(C)=C(C(=O)OCC(F)(F)F)C1c1cccc([N+](=O)[O-])c1 (centres undefined)
IC50 [1]: 16 nM | IC50 [2]: 21 nM

CCOC(=O)C1=C(C)NC(CN2CCN(c3ccccc3)CC2)=C(C(=O)OCC)C1c1cccc([N+](=O)[O-])c1 (centres undefined)
IC50 [1]: 630 nM | IC50 [2]: 610 nM

CCOC(=O)C1=C(C)NC(COC(=O)c2ccccc2)=C(C(=O)OCC)C1c1cccc([N+](=O)[O-])c1 (centres undefined)
IC50 [1]: 210 nM | IC50 [2]: 170 nM

C=C(C)CCOC(=O)C1=C(C)NC(C)=C(C(=O)OC)C1c1cccc([N+](=O)[O-])c1 (centres undefined)
IC50 [1]: 23 nM | IC50 [2]: 47 nM

CCOC(=O)C1=C(C)NC(COC)=C(C(=O)OC)C1c1cccc([N+](=O)[O-])c1 (centres undefined)
IC50 [1]: 14 nM | IC50 [2]: 96 nM

CCOC(=O)C1=C(C)NC(C)=C(C(=O)OCC)C1c1ccc(F)cc1F
IC50 [1]: 20 nM | IC50 [2]: 58 nM

COC(=O)C1=C(C)NC(C)=C(C(=O)OCCC(C)c2ccccc2)C1c1cccc([N+](=O)[O-])c1 (centres undefined)
IC50 [1]: 6 nM | IC50 [2]: 11 nM

C=CCOC(=O)C1=C(C)NC(C)=C(C(=O)OC)C1c1cccc([N+](=O)[O-])c1 (centres undefined)
IC50 [1]: 15 nM | IC50 [2]: 15 nM

COC(=O)C1=C(C)NC(C)=C(C(=O)OCCCOc2ccccc2)C1c1cccc([N+](=O)[O-])c1 (centres undefined)
IC50 [1]: 9 nM | IC50 [2]: 11 nM

COC(=O)C1=C(C)NC(C)=C(C(=O)OCC(C)[N+](=O)[O-])C1c1cccc([N+](=O)[O-])c1 (centres undefined)
IC50 [1]: 108 nM | IC50 [2]: 111 nM

CCOC(=O)C1=C(C)NC(C)=C(C(=O)OCCOC)C1c1cccc([N+](=O)[O-])c1 (centres undefined)
IC50 [1]: 16 nM | IC50 [2]: 82 nM

COC(=O)C1=C(C)NC(C)=C(C(=O)OCCC(c2ccccc2)c2ccccc2)C1c1cccc([N+](=O)[O-])c1 (centres undefined)
IC50 [1]: 100 nM | IC50 [2]: 270 nM

COC(=O)C1=C(C)NC(C)=C(C(=O)O)C1c1cccc([N+](=O)[O-])c1 (centres undefined)
IC50 [1]: 900 nM | IC50 [2]: 930 nM

COC(=O)C1=C(C)NC(C)=C(C(=O)OCCCl)C1c1cccc([N+](=O)[O-])c1 (centres undefined)
IC50 [1]: 26 nM | IC50 [2]: 22 nM

COC(=O)C1=C(C)NC(C)=C(C(=O)OC2Cc3ccccc3C2)C1c1cccc([N+](=O)[O-])c1 (centres undefined)
IC50 [1]: 72 nM | IC50 [2]: 43 nM

C=C(C)C(=O)OCCOC(=O)C1=C(C)NC(C)=C(C(=O)OCC)C1c1cccc([N+](=O)[O-])c1 (centres undefined)
IC50 [1]: 10 nM | IC50 [2]: 10 nM

CCCCC1=C(C(=O)OCC)C(c2cccc([N+](=O)[O-])c2)C(C(=O)OCC)=C(C)N1 (centres undefined)
IC50 [1]: 20 nM | IC50 [2]: 20 nM

CCOC(=O)C1=C(C)NC(C=CC(=O)OC)=C(C(=O)OCC)C1c1cccc([N+](=O)[O-])c1 (mixture of isomers)
IC50 [1]: 313 nM | IC50 [2]: 213 nM

COC(=O)C1=C(C)NC(C)=C(C(=O)OCc2ccc(F)c(F)c2)C1c1cccc([N+](=O)[O-])c1 (centres undefined)
IC50 [1]: 7 nM | IC50 [2]: 20 nM

C=CCOC(=O)C1=C(C)NC(C)=C(C(=O)OCC)C1c1cccc([N+](=O)[O-])c1 (centres undefined)
IC50 [1]: 25 nM | IC50 [2]: 15 nM

CCOC(=O)C1=C(C)NC(/C=C/C#N)=C(C(=O)OCC)C1c1cccc([N+](=O)[O-])c1 (centres undefined)
IC50 [1]: 22 nM | IC50 [2]: 45 nM

CCOC(=O)C1=C(C)NC(COC)=C(C(=O)OC)C1c1ccccc1[N+](=O)[O-] (centres undefined)
IC50 [1]: 1760 nM | IC50 [2]: 790 nM

CCOC(=O)C1=C(C)NC(C)=C(C(C)=O)C1c1ccc2ccccc2c1 (centres undefined)
IC50 [1]: 2220 nM | IC50 [2]: 2320 nM

COC(=O)C1=C(C)NC(C)=C(C(=O)OCCC#N)C1c1cccc([N+](=O)[O-])c1 (centres undefined)
IC50 [1]: 26 nM | IC50 [2]: 78 nM

CCOC(=O)C1=C(C)NC(C)=C(C(=O)OCC)C1c1cccc(F)c1F
IC50 [1]: 15 nM | IC50 [2]: 10 nM

CCOC(=O)C1=C(C)NC(COC(C)=O)=C(C(=O)OCC)C1c1cccc([N+](=O)[O-])c1 (centres undefined)
IC50 [1]: 10 nM | IC50 [2]: 37 nM

CCOC(=O)C1=C(C)NC2=C(C(=O)OC2)C1c1cccc([N+](=O)[O-])c1 (centres undefined)
IC50 [1]: > 4000 nM | IC50 [2]: > 4000 nM

CCCCCOC(=O)C1=C(C)NC(C)=C(C(=O)OCC)C1c1cccc([N+](=O)[O-])c1 (centres undefined)
IC50 [1]: 49 nM | IC50 [2]: 130 nM

C#CCCOC(=O)C1=C(C)NC(C)=C(C(=O)OC)C1c1cccc([N+](=O)[O-])c1 (centres undefined)
IC50 [1]: 31 nM | IC50 [2]: 35 nM

CCOC(=O)C1=C(C)NC(C(OCC)OCC)=C(C(=O)OCC)C1c1cccc([N+](=O)[O-])c1 (centres undefined)
IC50 [1]: 460 nM | IC50 [2]: 615 nM

COC(=O)C1=C(C)NC(C)=C(C(=O)OCCOc2ccccc2Cl)C1c1cccc([N+](=O)[O-])c1 (centres undefined)
IC50 [1]: 19 nM | IC50 [2]: 46 nM

COCC1=C(C(=O)OC)C(c2cccc([N+](=O)[O-])c2)C(C(=O)OC)=C(C)N1 (centres undefined)
IC50 [1]: 115 nM | IC50 [2]: 350 nM

CCOC(=O)C1=C(C)OC(C)=C(C(=O)OCC)C1c1cccc([N+](=O)[O-])c1
IC50 [1]: > 4000 nM | IC50 [2]: 1920 nM

COC(=O)C1=C(C)NC(C)=C(C(=O)OCc2ccc(OC)c(OC)c2)C1c1cccc([N+](=O)[O-])c1 (centres undefined)
IC50 [1]: 112 nM | IC50 [2]: 117 nM

CCOC(=O)C1=C(C)NC(C)=C(C(=O)OC=O)C1c1cccc([N+](=O)[O-])c1 (centres undefined)
IC50 [1]: 33300 nM | IC50 [2]: 13900 nM

C=CCOC(=O)C1=C(C)NC(C)=C(C(=O)OCC)C1c1ccc2ccccc2c1 (centres undefined)
IC50 [1]: 1310 nM | IC50 [2]: 2160 nM

COC(=O)C1=C(C)NC(C)=C(C(=O)OCC23CC4CC(C)(CC(C)(C4)C2)C3)C1c1cccc([N+](=O)[O-])c1 (centres undefined)
IC50 [1]: 685 nM | IC50 [2]: 5070 nM

CCCC1=C(C(=O)OCC)C(c2cccc([N+](=O)[O-])c2)C(C(=O)OCC)=C(C)N1 (centres undefined)
IC50 [1]: 18 nM | IC50 [2]: 105 nM

COC(=O)C1=C(C)NC(C)=C(C(=O)OCc2ccc(-c3ccccc3)cc2)C1c1cccc([N+](=O)[O-])c1 (centres undefined)
IC50 [1]: 69 nM | IC50 [2]: 74 nM

C=CCOC(=O)C1=C(C)NC(C)=C(C(=O)OC)C1c1ccccc1[N+](=O)[O-] (centres undefined)
IC50 [1]: 8 nM | IC50 [2]: 10 nM

COC(=O)C1=C(C)NC(C)=C(C(=O)OCCC#N)[C@@H]1c1cccc([N+](=O)[O-])c1
IC50 [1]: 262 nM | IC50 [2]: 399 nM

COC(=O)C1=C(C)NC(C)=C(C(=O)OCCOCc2ccccc2)C1c1cccc([N+](=O)[O-])c1 (centres undefined)
IC50 [1]: 9 nM | IC50 [2]: 12 nM

COC(=O)C1=C(C)NC(C)=C(C(=O)OCc2cccs2)C1c1cccc([N+](=O)[O-])c1 (centres undefined)
IC50 [1]: 31 nM | IC50 [2]: 23 nM

CCOC(=O)C1=C(C)NC(C)=C(C(=O)OCCC#N)[C@@H]1c1cccc([N+](=O)[O-])c1
IC50 [1]: 50 nM | IC50 [2]: 137 nM

COC(=O)C1=C(C)NC(C)=C(C(=O)OCc2ccc(OC)cc2)C1c1cccc([N+](=O)[O-])c1 (centres undefined)
IC50 [1]: 51 nM | IC50 [2]: 79 nM

COC(=O)C1=C(C)NC(C)=C(C(=O)OCc2cc([N+](=O)[O-])cc([N+](=O)[O-])c2)C1c1cccc([N+](=O)[O-])c1 (centres undefined)
IC50 [1]: 55 nM | IC50 [2]: 40 nM

CCOC(=O)C1=C(C)NC(C)=C(C(=O)OCC)C1(C)c1ccccc1
IC50 [1]: 630 nM | IC50 [2]: 2140 nM

COC(=O)C1=C(C)NC(C)=C(C(=O)OCc2c(Cl)cc(Cl)cc2Cl)C1c1cccc([N+](=O)[O-])c1 (centres undefined)
IC50 [1]: 10 nM | IC50 [2]: 34 nM

COC(=O)C1=C(C)NC(C)=C(C(=O)OCCc2ccc(Cl)cc2)C1c1cccc([N+](=O)[O-])c1 (centres undefined)
IC50 [1]: 8 nM | IC50 [2]: 39 nM
